Results reported in ChEMBL document CHEMBL4715736, “Identification of anticancer agents based on the thieno[2,3-b]pyridine and 1H-pyrazole molecular scaffolds” (2016).

Assays:
Type in all cases: functional
Settings in all cases: read-out: Activity
SK-MEL-2 = assay: Growth inhibition of human SK-MEL-2 cells assessed as cell growth at 10 uM incubated for 48 hrs by sulforhodamine B assay relative to control
Method in brief: (§1)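 Run by the NCI Developmental Therapeutics Program as part of its 60-line human tumour panel. Each compound tested at a single 10 µM dose. Growth expressed as % relative to untreated control cells (100%).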

Hs-578T = assay: Growth inhibition of human Hs-578T cells assessed as cell growth at 10 uM incubated for 48 hrs by sulforhodamine B assay relative to control
Method in brief: (§2)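 Submitted to the NCI Developmental Therapeutics Program for the NCI60 human tumour cell line panel. First screen at a single 10 µM concentration. Read-out is growth relative to untreated control cells set at 100%.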

BT-549 = assay: Growth inhibition of human BT-549 cells assessed as cell growth at 10 uM incubated for 48 hrs by sulforhodamine B assay relative to control
Method in brief: (§3)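 NCI Developmental Therapeutics Program NCI60 human tumour cell line panel, one-dose primary screen with every compound at 10 µM. Growth is expressed as % of untreated control cells (100%).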

MCF7 = assay: Growth inhibition of human MCF7 cells assessed as cell growth at 10 uM incubated for 48 hrs by sulforhodamine B assay relative to control; method in brief: as §2
HCT-15 = assay: Growth inhibition of human HCT-15 cells assessed as cell growth at 10 uM incubated for 48 hrs by sulforhodamine B assay relative to control; method in brief: as §2
SR = assay: Growth inhibition of human SR cells assessed as cell growth at 10 uM incubated for 48 hrs by sulforhodamine B assay relative to control; method in brief: as §1
K562 = assay: Growth inhibition of human K562 cells assessed as cell growth at 10 uM incubated for 48 hrs by sulforhodamine B assay relative to control; method in brief: as §2
CAKI-1 = assay: Growth inhibition of human CAKI-1 cells assessed as cell growth at 10 uM incubated for 48 hrs by sulforhodamine B assay relative to control
Method in brief: (§4)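 NCI Developmental Therapeutics Program NCI60 panel. Compounds that were active in the 10 µM one-dose screen went on to dose–response testing. Growth at each concentration is expressed relative to untreated control (100%). GI50 (concentration giving 50% of maximal inhibition of proliferation) and TGI (concentration giving total growth inhibition) were derived from the curves.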

NCI-H322M = assay: Growth inhibition of human NCI-H322M cells assessed as cell growth at 10 uM incubated for 48 hrs by sulforhodamine B assay relative to control; method in brief: as §2
NCI-H522 = assay: Growth inhibition of human NCI-H522 cells assessed as cell growth at 10 uM incubated for 48 hrs by sulforhodamine B assay relative to control; method in brief: as §2
NCI-H460 = assay: Growth inhibition of human NCI-H460 cells assessed as cell growth at 10 uM incubated for 48 hrs by sulforhodamine B assay relative to control; method in brief: as §2
NCI-H226 = assay: Growth inhibition of human NCI-H226 cells assessed as cell growth at 10 uM incubated for 48 hrs by sulforhodamine B assay relative to control; method in brief: as §2
NCI/ADR-RES = assay: Growth inhibition of human NCI/ADR-RES cells assessed as cell growth at 10 uM incubated for 48 hrs by sulforhodamine B assay relative to control; method in brief: as §2
HCT-116 = assay: Growth inhibition of human HCT-116 cells assessed as cell growth at 10 uM incubated for 48 hrs by sulforhodamine B assay relative to control; method in brief: as §2
SNB-75 = assay: Growth inhibition of human SNB-75 cells assessed as cell growth at 10 uM incubated for 48 hrs by sulforhodamine B assay relative to control; method in brief: as §1
SF-268 = assay: Growth inhibition of human SF-268 cells assessed as cell growth at 10 uM incubated for 48 hrs by sulforhodamine B assay relative to control; method in brief: as §1
PC-3 = assay: Growth inhibition of human PC-3 cells assessed as cell growth at 10 uM incubated for 48 hrs by sulforhodamine B assay relative to control; method in brief: as §1
SW-620 = assay: Growth inhibition of human SW-620 cells assessed as cell growth at 10 uM incubated for 48 hrs by sulforhodamine B assay relative to control; method in brief: as §1
TK-10 = assay: Growth inhibition of human TK-10 cells assessed as cell growth at 10 uM incubated for 48 hrs by sulforhodamine B assay relative to control; method in brief: as §1
COLO 205 = assay: Growth inhibition of human COLO 205 cells assessed as cell growth at 10 uM incubated for 48 hrs by sulforhodamine B assay relative to control; method in brief: as §4
OVCAR-4 = assay: Growth inhibition of human OVCAR-4 cells assessed as cell growth at 10 uM incubated for 48 hrs by sulforhodamine B assay relative to control; method in brief: as §1
ACHN = assay: Growth inhibition of human ACHN cells assessed as cell growth at 10 uM incubated for 48 hrs by sulforhodamine B assay relative to control; method in brief: as §3
SK-OV-3 = assay: Growth inhibition of human SK-OV-3 cells assessed as cell growth at 10 uM incubated for 48 hrs by sulforhodamine B assay relative to control; method in brief: as §1
SK-MEL-28 = assay: Growth inhibition of human SK-MEL-28 cells assessed as cell growth at 10 uM incubated for 48 hrs by sulforhodamine B assay relative to control; method in brief: as §1
HT-29 = assay: Growth inhibition of human HT-29 cells assessed as cell growth at 10 uM incubated for 48 hrs by sulforhodamine B assay relative to control; method in brief: as §2

`Cc1ccc(S(=O)(=O)n2ccc(-c3ccc(OCCCF)cc3)n2)cc1` showed a growth at 10 µM (SK-MEL-2) of 87.2%, a growth at 10 µM (Hs-578T) of 109% and a growth at 10 µM (BT-549) of 99.9%. For the same molecule, the growth at 10 µM (MCF7) was 78.3%, the growth at 10 µM (HCT-15) was 93.5% and the growth at 10 µM (SR) was 67.4%. For the same molecule, the growth at 10 µM (K562) was 55.4%, the growth at 10 µM (CAKI-1) was 63.8% and the growth at 10 µM (NCI-H322M) was 93.7%. It also gave a growth at 10 µM (NCI-H522) of 69.5%, a growth at 10 µM (NCI-H460) of 89.6% and a growth at 10 µM (NCI-H226) of 77.6%. For the same molecule, the growth at 10 µM (NCI/ADR-RES) was 77.1%, the growth at 10 µM (HCT-116) was 86.1% and the growth at 10 µM (SNB-75) was 78.3%. For the same molecule, the growth at 10 µM (SF-268) was 103%, the growth at 10 µM (PC-3) was 73.5% and the growth at 10 µM (SW-620) was 103%. It also gave a growth at 10 µM (TK-10) of 62.8%, a growth at 10 µM (COLO 205) of 101% and a growth at 10 µM (OVCAR-4) of 73.2%. The growth at 10 µM (ACHN) was 97.4%, the growth at 10 µM (SK-OV-3) was 107% and the growth at 10 µM (SK-MEL-28) was 85%. For the same molecule, the growth at 10 µM (HT-29) was 86.4%.
Molecule `O=S(=O)(c1ccc(Br)cc1)n1ccc(-c2ccc(OCCCF)cc2)n1` has a growth at 10 µM (SK-MEL-2) of 96.4%, a growth at 10 µM (Hs-578T) of 115% and a growth at 10 µM (BT-549) of 110%. For the same molecule, the growth at 10 µM (MCF7) was 75.6%, the growth at 10 µM (HCT-15) was 86.4% and the growth at 10 µM (SR) was 75.2%. The growth at 10 µM (K562) was 55.6%, the growth at 10 µM (CAKI-1) was 79.3% and the growth at 10 µM (NCI-H322M) was 104%. For the same molecule, the growth at 10 µM (NCI-H522) was 79.4%, the growth at 10 µM (NCI-H460) was 90.1% and the growth at 10 µM (NCI-H226) was 80.6%. For the same molecule, the growth at 10 µM (NCI/ADR-RES) was 78.9%, the growth at 10 µM (HCT-116) was 78.7% and the growth at 10 µM (SNB-75) was 84.5%. The growth at 10 µM (SF-268) was 98.5%, the growth at 10 µM (PC-3) was 79.5% and the growth at 10 µM (SW-620) was 107%. For the same molecule, the growth at 10 µM (TK-10) was 70.8%, the growth at 10 µM (COLO 205) was 102% and the growth at 10 µM (OVCAR-4) was 71.1%. The growth at 10 µM (ACHN) was 94.1%, the growth at 10 µM (SK-OV-3) was 106% and the growth at 10 µM (SK-MEL-28) was 93.4%. It also gave a growth at 10 µM (HT-29) of 89.4%.
Molecule `O=S(=O)(c1ccccc1)n1ccc(-c2ccc3c(c2)CCO3)n1` has a growth at 10 µM (SK-MEL-2) of 86.5%, a growth at 10 µM (Hs-578T) of 102% and a growth at 10 µM (BT-549) of 96%. For the same molecule, the growth at 10 µM (MCF7) was 83.2%, the growth at 10 µM (HCT-15) was 92.8% and the growth at 10 µM (SR) was 73.3%. For the same molecule, the growth at 10 µM (K562) was 56%, the growth at 10 µM (CAKI-1) was 75.3% and the growth at 10 µM (NCI-H322M) was 91.4%. For the same molecule, the growth at 10 µM (NCI-H522) was 61.7%, the growth at 10 µM (NCI-H460) was 87.3% and the growth at 10 µM (NCI-H226) was 64.6%. It also gave a growth at 10 µM (NCI/ADR-RES) of 76%, a growth at 10 µM (HCT-116) of 89.1% and a growth at 10 µM (SNB-75) of 76.2%. It also gave a growth at 10 µM (SF-268) of 92.8%, a growth at 10 µM (PC-3) of 84.2% and a growth at 10 µM (SW-620) of 93.7%. For the same molecule, the growth at 10 µM (TK-10) was 76.2%, the growth at 10 µM (COLO 205) was 96.9% and the growth at 10 µM (OVCAR-4) was 70.1%. For the same molecule, the growth at 10 µM (ACHN) was 78.4%, the growth at 10 µM (SK-OV-3) was 104% and the growth at 10 µM (SK-MEL-28) was 86.2%. The growth at 10 µM (HT-29) was 92.8%.
